Laboratory results from ChEMBL document CHEMBL1149790, “Synthesis of some novel thiourea derivatives obtained from 5-[(4-aminophenoxy)methyl]-4-alkyl/aryl-2,4-dihydro-3H-1,2,4-triazole-3-thiones and evaluation as antiviral/anti-HIV and anti-tuberculosis agents” (Eur J Med Chem, 2008).
In brackets after ≈: the same amount, converted by molar mass. Activity calls are given as the source filed them. The calls are words filed in the database; no cut-off is given here.

Key:
[1] = Cytotoxicity against human E6SM cells; assay type: cell-based; details: E6SM cells
Procedure, shortened: (§1)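 Uninfected cell cultures exposed to test compounds alongside antiviral assays; minimum cytotoxic concentration (MCC) = concentration causing a microscopically detectable alteration of cell morphology.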

Human betaherpesvirus 5 [2] = assay: Antiviral activity against human cytomegalovirus AD169 infected HEL cells assessed as reduction in virus plaque formation; assay type: functional, organism-based; details: Human betaherpesvirus 5, AD169, HEL
[3] = tested on: Human immunodeficiency virus 2; assay: Antiviral activity against HIV2 ROD in human MT4 cells assessed as protection against virus-induced cytopathogenicity by MTT assay; assay type: functional, organism-based; set-up: Activity: concentration or dose not given beside the values; details: for IC50: Human immunodeficiency virus 2, ROD, MT4
Procedure, shortened: (§2)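 MT-4 cells at 6 × 10⁵ cells/ml infected with HIV-1 IIIB or HIV-2 ROD at 100–300 CCID50; compounds in serial five-fold dilutions, triplicate mock- and virus-infected wells. MTT viability read at 540 and 690 nm after 5 days, median OD of three wells; EC50 = 50% protection from viral cytopathic effect.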

[4] = tested on: Mammalian orthoreovirus 1; assay: Antiviral activity against Reo virus 1 in african green monkey Vero cells assessed as reduction of virus-induced cytopathogenicity; assay type: functional
Procedure, shortened: (§3)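 Confluent cell monolayers (E6SM, HEL, HeLa or Vero, per line) inoculated with 100 CCID50 virus; 1 h adsorption, residual virus removed, then incubated with compound at 400, 200, 100 … µg/ml. Cytopathicity scored once complete in untreated virus controls; MIC = concentration inhibiting virus-induced cytopathicity.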

Coxsackievirus B4 [5] = assay: Antiviral activity against Coxsackie virus B4 in human HeLa cells assessed as inhibition of virus-induced cytopathogenicity; assay type: functional; details: Enterovirus B; procedure, shortened: as §3
[6] = tested on: Respiratory syncytial virus; assay: Antiviral activity against respiratory syncytial virus in human HeLa cells assessed as inhibition of virus-induced cytopathogenicity; assay type: functional; procedure, shortened: as §3
[7] = Cytotoxicity against human HEL cells assessed as alteration of cell morphology; assay type: cell-based; procedure, shortened: as §1
Human betaherpesvirus 5 [8] = assay: Antiviral activity against human cytomegalovirus Davis infected HEL cells assessed as reduction in virus plaque formation; assay type: functional, organism-based; details: Human betaherpesvirus 5, Davis
Human alphaherpesvirus 1 [9] = assay: Antiviral activity against HSV1 KOS in human E6SM cells assessed as reduction of virus-induced cytopathogenicity; assay type: functional; details: Human alphaherpesvirus 1, KOS; procedure, shortened: as §3
[10] = tested on: Vesicular stomatitis virus; assay: Antiviral activity against vesicular stomatitis virus in human HeLa cells assessed as inhibition of virus-induced cytopathogenicity; assay type: functional; procedure, shortened: as §3
Vero = assay: Cytotoxicity against african green monkey Vero cells; assay type: cell-based; details: chlorocebus sabaeus; procedure, shortened: as §1
Human alphaherpesvirus 1 [11] = assay: Antiviral activity against thymidine kinase deficient and acyclovir resistant HSV1 KOS in human HEL cells assessed as reduction of virus-induced cytopathogenicity; assay type: functional; details: Human alphaherpesvirus 1, KOS; procedure, shortened: as §3
[12] = tested on: Vesicular stomatitis virus; assay: Antiviral activity against in Vesicular stomatitis virus in human E6SM cells assessed as reduction of virus-induced cytopathogenicity; assay type: functional; procedure, shortened: as §3
Sindbis virus = assay: Antiviral activity against Sindbis virus in african green monkey Vero cells assessed as reduction of virus-induced cytopathogenicity; assay type: functional; procedure, shortened: as §3
Human alphaherpesvirus 1 [13] = assay: Antiviral activity against thymidine kinase deficient and acyclovir resistant HSV1 KOS in human E6SM cells assessed as reduction of virus-induced cytopathogenicity; assay type: functional; details: Human alphaherpesvirus 1, KOS; procedure, shortened: as §3
Human alphaherpesvirus 2 [14] = assay: Antiviral activity against HSV2 G in human E6SM cells assessed as reduction of virus-induced cytopathogenicity; assay type: functional; details: Human alphaherpesvirus 2, G; procedure, shortened: as §3
Punta Toro virus = assay: Antiviral activity against Punta Toro virus in african green monkey Vero cells assessed as reduction of virus-induced cytopathogenicity; assay type: functional; procedure, shortened: as §3
[15] = tested on: Human immunodeficiency virus 1; assay: Antiviral activity against HIV1 3B in human MT4 cells assessed as protection against virus-induced cytopathogenicity by MTT assay; assay type: functional, organism-based; set-up: Activity: concentration or dose not given beside the values; details: for IC50: Human immunodeficiency virus 1, 3B, MT4; procedure, shortened: as §2
[16] = Cytotoxicity against human HeLa cells; assay type: cell-based; procedure, shortened: as §1
Human alphaherpesvirus 3 [17] = assay: Antiviral activity against TK- VZV 07/1 infected HEL cells assessed as reduction in virus plaque formation; assay type: functional, organism-based; details: Human alphaherpesvirus 3, 07/1, HEL
[18] = tested on: Vesicular stomatitis virus; assay: Antiviral activity against in Vesicular stomatitis virus in human HEL cells assessed as reduction of virus-induced cytopathogenicity; assay type: functional; procedure, shortened: as §3
Human alphaherpesvirus 2 [19] = assay: Antiviral activity against HSV2 G in human HEL cells assessed as reduction of virus-induced cytopathogenicity; assay type: functional; details: Human alphaherpesvirus 2, G; procedure, shortened: as §3
[20] = tested on: Mycobacterium tuberculosis; assay: Antitubercular activity against Mycobacterium tuberculosis H37Rv at 6.25 ug/ml by MABA assay; assay type: functional
[21] = Cytotoxicity against human MT4 cells by MTT assay; assay type: cell-based
Procedure, shortened: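 Mock-infected MT-4 cells (6 × 10⁵ cells/ml) with serial five-fold compound dilutions in triplicate; MTT reduction read at 540 and 690 nm after 5 days, median OD of three wells; CC50 = concentration reducing OD540 of mock-infected control by 50%.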

Coxsackievirus B4 [22] = assay: Antiviral activity against Coxsackie virus B4 in african green monkey Vero cells assessed as reduction of virus-induced cytopathogenicity; assay type: functional; details: Enterovirus B; procedure, shortened: as §3
Human alphaherpesvirus 3 [23] = assay: Antiviral activity against TK+ VZV OKA infected HEL cells assessed as reduction in virus plaque formation; assay type: functional, organism-based; details: Human alphaherpesvirus 3, OKA
Human respirovirus 3 = assay: Antiviral activity against Parainfluenza 3 virus in african green monkey Vero cells assessed as reduction of virus-induced cytopathogenicity; assay type: functional; procedure, shortened: as §3
Human alphaherpesvirus 1 [24] = assay: Antiviral activity against HSV1 KOS in human HEL cells assessed as reduction of virus-induced cytopathogenicity; assay type: functional; details: Human alphaherpesvirus 1, KOS; procedure, shortened: as §3
[25] = Cytotoxicity against human HEL cells assessed as reduction of cell growth; assay type: cell-based
Procedure, shortened: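 HEL cells; CC50 = compound concentration reducing cell growth by 50%.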

SMILES | MCC [1] [µg/mL] | EC50 (Human betaherpesvirus 5 [2]) [µg/mL] | Activity [3] [%] | IC50 [3] [µg/mL] | MIC [4] [µg/mL] | MIC (Coxsackievirus B4 [5]) [µg/mL] | MIC [6] [µg/mL] | MCC [7] [µg/mL] | EC50 (Human betaherpesvirus 5 [8]) [µg/mL] | MIC (Human alphaherpesvirus 1 [9]) [µg/mL] | MIC [10] [µg/mL] | Activity (Vero) [µg/mL] | MIC (Human alphaherpesvirus 1 [11]) [µg/mL] | MIC [12] [µg/mL] | MIC (Sindbis virus) [µg/mL] | MIC (Human alphaherpesvirus 1 [13]) [µg/mL] | MIC (Human alphaherpesvirus 2 [14]) [µg/mL] | MIC (Punta Toro virus) [µg/mL] | Activity [15] [%] | IC50 [15] [µg/mL] | further results
C=CCn1c(COc2ccc(N)cc2)n[nH]c1=S | > 400 | > 100 | 9 | > 125 | > 80 | > 400 | > 400 | > 400 | > 100 | > 400 | > 400 | 400 | > 400 | > 400 | > 80 | > 400 | 240 (≈ 915 µM) | > 80 | 3.5 | > 125 | MCC [16]: > 400 µg/mL; EC50 (Human alphaherpesvirus 3 [17]): > 100 µg/mL; MIC [18]: > 400 µg/mL; MIC (Human alphaherpesvirus 2 [19]): 240 µg/mL (≈ 915 µM); Activity [20]: inactive; CC50 [21]: > 125 µg/mL; MIC (Coxsackievirus B4 [22]): > 80 µg/mL; EC50 (Human alphaherpesvirus 3 [23]): > 100 µg/mL; MIC (Human respirovirus 3): > 80 µg/mL; MIC (Human alphaherpesvirus 1 [24]): > 400 µg/mL; CC50 [25]: > 50 µg/mL
CCNC(=S)Nc1ccc(OCc2n[nH]c(=S)n2C)cc1 | > 400 | > 100 | 2 | > 125 | > 80 | > 80 | > 80 | > 400 | > 100 | > 400 | > 80 | 400 | 240 (≈ 742 µM) | > 400 | > 80 | 240 (≈ 742 µM) | 240 (≈ 742 µM) | > 80 | 1.5 | > 107 | MCC [16]: 400 µg/mL; EC50 (Human alphaherpesvirus 3 [17]): > 100 µg/mL; MIC [18]: > 400 µg/mL; MIC (Human alphaherpesvirus 2 [19]): 240 µg/mL (≈ 742 µM); Activity [20]: inactive; CC50 [21]: ≥ 107 µg/mL; MIC (Coxsackievirus B4 [22]): > 80 µg/mL; EC50 (Human alphaherpesvirus 3 [23]): > 100 µg/mL; MIC (Human respirovirus 3): > 80 µg/mL; MIC (Human alphaherpesvirus 1 [24]): > 400 µg/mL; CC50 [25]: > 50 µg/mL
CCn1c(COc2ccc(N)cc2)n[nH]c1=S | > 400 | > 100 | 8 | > 125 | > 16 | > 400 | > 400 | > 400 | > 100 | > 400 | > 400 | 80 | 240 (≈ 959 µM) | > 400 | > 16 | 240 (≈ 959 µM) | 240 (≈ 959 µM) | > 16 | 6 | > 125 | MCC [16]: ≥ 400 µg/mL; EC50 (Human alphaherpesvirus 3 [17]): > 100 µg/mL; MIC [18]: > 400 µg/mL; MIC (Human alphaherpesvirus 2 [19]): 240 µg/mL (≈ 959 µM); Activity [20]: inactive; CC50 [21]: > 125 µg/mL; MIC (Coxsackievirus B4 [22]): > 16 µg/mL; EC50 (Human alphaherpesvirus 3 [23]): > 100 µg/mL; MIC (Human respirovirus 3): > 16 µg/mL; MIC (Human alphaherpesvirus 1 [24]): > 400 µg/mL; CC50 [25]: > 50 µg/mL
CCNC(=S)Nc1ccc(OCc2n[nH]c(=S)n2-c2ccccc2)cc1 | > 400 | > 100 | 11 | > 19.4 | > 80 | > 80 | > 80 | > 400 | > 100 | > 400 | > 80 | 400 | > 400 | > 400 | > 80 | > 400 | > 400 | > 80 | 1 | > 15 | MCC [16]: 400 µg/mL; EC50 (Human alphaherpesvirus 3 [17]): > 100 µg/mL; MIC [18]: > 400 µg/mL; MIC (Human alphaherpesvirus 2 [19]): > 400 µg/mL; CC50 [21]: 22 µg/mL (≈ 57.1 µM); MIC (Coxsackievirus B4 [22]): 80 µg/mL (≈ 208 µM); EC50 (Human alphaherpesvirus 3 [23]): > 100 µg/mL; MIC (Human respirovirus 3): > 80 µg/mL; MIC (Human alphaherpesvirus 1 [24]): > 400 µg/mL; CC50 [25]: > 50 µg/mL
